The series is described as follows: Toxicity liver stage against HepG2, at 10uM. Format: cell-based. Further details: test concentration 10 uM, cell line HepG2-A16-CD81EGFP. The following applies: human, HepG2-A16-CD81EGFP cells; read-out: INHIBITION
In a few lines:
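Uninfected HepG2-A16-CD81EGFP cells, 3 × 10^3 per well, 1536-well, plated on prespotted compound at 10 μM final, parasite-free screening media added to match infected plates; puromycin 10 μM positive, DMSO 0.5% negative; run in parallel with 48 h PbLuc assay at 37 °C, 5% CO2; viability by CellTiter-Glo luminescence, normalized to controls.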

The record followed here is ChEMBL document CHEMBL4513216, “Probing the Open Global Health Chemical Diversity Library for Multistage-Active Starting Points for Next-Generation Antimalarials” (ACS Infect Dis, 2020).

On to `CSCc1cccc(S(=O)(=O)N2CCCCC2)c1`, for which the cytotoxicity at 10 µM amounted to 6.61%.

For the compound `Cc1cccnc1NC(=O)C1CCN(C(=O)C(C)C)CC1`, the cytotoxicity at 10 µM was 6.7%.

For the compound `CCN(CC)C(=O)CCNC(=O)Cc1nc(-c2ccco2)oc1C`, the cytotoxicity at 10 µM is 26.8%.

`O=C(c1cc(C2CC2)on1)N1CCC(Oc2ncccc2Br)CC1`: the cytotoxicity at 10 µM is 3.96%.

Regarding `CNc1nc(C(=O)N2C[C@@H]3CC[C@H]2CN(C2CCOCC2)C3)cs1`, the cytotoxicity at 10 µM came to 4.84%.

For `Cc1nnc(Nc2cccc(C3CCN(CCO)CC3)n2)s1`, the cytotoxicity at 10 µM was found to be 2.37%.

Consider `O=C(Nc1cccnc1-n1cncn1)N(C1CCCC1)C1CC1`, for which the cytotoxicity at 10 µM is -10.9%.

Consider `O=C(CNc1ccc(OC2CCOC2)cc1)NCc1cccs1` (stereo not given), for which the cytotoxicity at 10 µM was 3.43%.

As to `Cc1oc(C)c(C(=O)NCc2cccnc2N(C)C)c1C`, the cytotoxicity at 10 µM is -0.292%.

Regarding `CCN(CC)C1COc2ccc(Br)cc2C1=O` (stereo not given), the cytotoxicity at 10 µM was -7.16%.

Turning to `CCC(CO)NC(=O)Nc1cc(F)ccc1Br` (stereo not given), the cytotoxicity at 10 µM worked out at 11.9%.

In the case of `Cc1cc(N2CCC(n3cc(CN4CCSCC4)nn3)CC2)ccn1`, the cytotoxicity at 10 µM was -12.5%.

Consider `CC(C)N(CCCNC(=O)C1CC(=O)N(C)C1)S(C)(=O)=O` (stereo not given), for which the cytotoxicity at 10 µM amounted to 8.35%.

In the case of `Cc1cnn(CCNCc2nc(-c3ccccc3Cl)no2)c1`, the cytotoxicity at 10 µM is -9.91%.

Take `CC(Cn1cccn1)NCc1csc(COc2ccccc2)n1` (stereo not given): the cytotoxicity at 10 µM was -8.51%.

Turning to `Cc1cc(C)cc(C2(C(=O)NCC3CCN(CC(F)(F)F)C3)CC2)c1` (stereo not given), the cytotoxicity at 10 µM is -1.62%.

With `Cn1cc(CN2CCO[C@H]3CN(Cc4ccsc4)C[C@H]32)cn1`, the cytotoxicity at 10 µM is -147%.

`Cc1nn(-c2ccccc2)c(C)c1-c1ccnc(N2CCC(O)CC2)n1`: the cytotoxicity at 10 µM was -1.74%.

In the case of `O=C(COCC1CC1)N1CCN(C(=O)Cc2ccccn2)CC1`, the cytotoxicity at 10 µM came to 10.3%.

Turning to `N#Cc1ccc(F)c(CN2CCCC2Cn2cncn2)c1` (stereo not given), the cytotoxicity at 10 µM was determined as 8.21%.

For the compound `Cc1n[nH]c(C)c1-c1nccnc1CC1CCN(S(C)(=O)=O)C1` (stereo not given), the cytotoxicity at 10 µM is -10.4%.

Regarding `COCCN1CCn2cc(CN(C)Cc3ccco3)nc2C1`, the cytotoxicity at 10 µM is -74.9%.

In the case of `CN(CC(=O)NC(N)=O)CC1(c2ccc(Br)cc2)CC1`, the cytotoxicity at 10 µM worked out at 0.913%.

Consider `O=C(Cn1ccc(=O)[nH]c1=O)Nc1ccccc1F`, for which the cytotoxicity at 10 µM is -0.691%.

Take `COC(=O)c1ccc(S(=O)(=O)NCc2cccnc2N(C)C)cc1`: the cytotoxicity at 10 µM came to 9.3%.

`Cc1cccc(CN2C[C@@H]3OCCN(S(=O)(=O)N(C)C)[C@@H]3C2)n1`: the cytotoxicity at 10 µM turned out to be 11.2%.

In the case of `Cc1cnn(CCCNC(=O)CCC2CCCCN2C)c1` (stereo not given), the cytotoxicity at 10 µM is -7.32%.

As to `COc1ccc(CCN2CCOC(Cn3nc(C)nc3C)C2)cc1` (stereo not given), the cytotoxicity at 10 µM is 2.29%.

For `COCCN1C(=O)C[C@@H]2[C@H]1CCN2C(=O)c1ccc[nH]1`, the cytotoxicity at 10 µM is -1.34%.

For `CCN(Cc1nc(COC)no1)Cc1cccnc1NC`, the cytotoxicity at 10 µM is -43.7%.

Regarding `COc1ccsc1C(=O)NC1CCN(c2ccc(C#N)cc2)CC1`, the cytotoxicity at 10 µM is -1.03%.

On to `Cn1nc(C(=O)NCc2cccc(Cn3ccnc3)c2)ccc1=O`, for which the cytotoxicity at 10 µM came out at 8.53%.

Take `Cc1cccc(OCC2CCCN(C(=O)CN(C)C3CCNCC3)C2)c1` (stereo not given): the cytotoxicity at 10 µM was -8.4%.

`COCCOCC(=O)NC(C#N)c1cc(Cl)cc(Cl)c1` (stereo not given): the cytotoxicity at 10 µM amounted to 8.31%.

Regarding `Cc1ccc(-c2nc(CN3CCN(S(=O)(=O)N(C)C)CC3)cs2)o1`, the cytotoxicity at 10 µM was 6.81%.

`CN1CCN(S(=O)(=O)c2cccc(F)c2)Cc2cccnc21`: the cytotoxicity at 10 µM is -110%.

Turning to `O=C([C@@H]1CC[C@@H]2[C@@H](CCN2Cc2cccs2)O1)N1CCCCO1`, the cytotoxicity at 10 µM was -2.33%.

With `CCc1noc(C)c1C(=O)NCc1ccccn1`, the cytotoxicity at 10 µM is -1%.

For `COCCn1/c(=N\C(=O)CN(C)S(C)(=O)=O)sc2cc(OC)ccc21`, the cytotoxicity at 10 µM is -7.93%.

Consider `CO[C@H]1CCN(C(=O)c2cc(C)on2)[C@H]1Cc1ccncc1`, for which the cytotoxicity at 10 µM amounted to 1.2%.

As for `Cc1occc(=O)c1OCC(=O)N1CCc2ccccc2C1`, the cytotoxicity at 10 µM was -0.765%.

For the compound `CCOC(=O)C1CN(CC2CC2)Cc2ncn(CC)c21` (stereo not given), the cytotoxicity at 10 µM came to 12.2%.

Take `Cc1cc(CN(C)C(=O)Nc2ccccc2C)no1`: the cytotoxicity at 10 µM is -8.75%.

As to `CN(C(=O)c1cccn1C)C1CCC(NC(=O)OC(C)(C)C)CC1` (stereo not given), the cytotoxicity at 10 µM is -4.18%.

For `N#Cc1cccc(N2CCC3(CCC(=O)N(CCCO)C3)CC2)n1`, the cytotoxicity at 10 µM amounted to 2.11%.

Turning to `Cc1nc(-c2cccnc2)ncc1C(=O)N1CCC(C(C)N(C)C)CC1` (stereo not given), the cytotoxicity at 10 µM is -1.8%.

`CCOCCCC(=O)N1CCCC1c1nc(-c2ccccc2F)c[nH]1` (stereo not given): the cytotoxicity at 10 µM amounted to 12.5%.

Consider `O=C(CN1CCc2onc(-c3ccccc3F)c2C1)NC1CC1`, for which the cytotoxicity at 10 µM was determined as 14.6%.

As for `COc1ccc(NC2CCCN(Cc3cnc(N(C)C)s3)C2)cc1OC` (stereo not given), the cytotoxicity at 10 µM came out at 3.46%.

Turning to `Cc1ccc(CN2CCCn3c(nc(Cn4ccnc4)cc3=O)C2)o1`, the cytotoxicity at 10 µM was 5.89%.

For the compound `CSc1ncccc1C(=O)N1C[C@@H]2CC[C@H]1CN(CC(=O)N(C)C)C2`, the cytotoxicity at 10 µM came to 2.9%.

Regarding `O=C(c1ccccc1)N1C[C@H]2CC[C@@H](C1)N(Cc1cc(F)ccc1Cl)C2`, the cytotoxicity at 10 µM was -4.39%.

As to `COc1nc2c(cc1C(=O)N(C)Cc1n[nH]c3c1CCCC3)CCC2`, the cytotoxicity at 10 µM was -1.89%.

With `O=C(c1cc2c([nH]c1=O)CCC2)N1CCCC1c1cccnc1` (stereo not given), the cytotoxicity at 10 µM is -5.79%.

Regarding `Cc1cc(OCC(=O)NC(C)c2ccc(N3CCOCC3)cc2)no1` (stereo not given), the cytotoxicity at 10 µM is -12.9%.

Turning to `CCc1ccc(OCC(O)CN2CCN(S(C)(=O)=O)CC2)cc1` (stereo not given), the cytotoxicity at 10 µM stood at 7.07%.

Turning to `O=C(NCC(Cc1cccc(F)c1)N1CCCC1=O)c1ccc[nH]c1=O` (stereo not given), the cytotoxicity at 10 µM was -2.42%.

For `Cn1c(NC(=O)CNC(=O)C2CC2)nc2cc(Cl)ccc21`, the cytotoxicity at 10 µM worked out at 3.66%.

As to `COc1cc(C)ccc1C(=O)N1C[C@@H](CN(C)CCO)[C@@H](CO)C1`, the cytotoxicity at 10 µM was found to be 1%.

In the case of `CCn1cc(S(=O)(=O)NCC(c2ccccc2)N2CCOCC2)c(C)n1` (stereo not given), the cytotoxicity at 10 µM amounted to 2.76%.

For `CC1CN(C(=O)NCCc2nc(C(C)C)no2)CCO1` (stereo not given), the cytotoxicity at 10 µM is -0.745%.

For the compound `COc1cccc(CN2CCN(c3noc(C(C)C)n3)CC2)c1F`, the cytotoxicity at 10 µM came to 2.97%.

Turning to `O=C(CN1CCOCC1)Nc1ccc(C(F)(F)F)cc1Cl`, the cytotoxicity at 10 µM came to 4.72%.

For `CCCNC(=O)CNC(=O)c1scnc1C`, the cytotoxicity at 10 µM was 8.86%.

Consider `CC(=O)N1CCC2(C1)c1ccccc1S(=O)(=O)N2CCC(C)C` (stereo not given), for which the cytotoxicity at 10 µM was -9.11%.

Consider `O=C(Cn1ccc2ccc(Br)cc21)NC[C@@H]1CCCN2CCCC[C@H]12`, for which the cytotoxicity at 10 µM amounted to 14.7%.

Take `CC(C)c1nc(CN(C)C(=O)CCNC(=O)c2ccccc2F)no1`: the cytotoxicity at 10 µM was found to be 4.66%.

For `O=C(c1cccnc1O)N(Cc1ccsc1)CC1CCCO1` (stereo not given), the cytotoxicity at 10 µM was -12.3%.

Regarding `CNC(=O)C1(c2cnccn2)CCCN1C(=O)c1ccccc1OC` (stereo not given), the cytotoxicity at 10 µM was 3.1%.

In the case of `O=C1CNc2ncnc(N3CCN(c4ccccc4F)CC3)c2N1`, the cytotoxicity at 10 µM worked out at 7.69%.

`CC(NC(=O)c1ccnn1C)c1ccc(OCC2CC2)c(F)c1` (stereo not given): the cytotoxicity at 10 µM was 48.8%.

For the compound `Cc1nn(CCCNC(=O)C2CCN(S(C)(=O)=O)CC2)cc1Cl`, the cytotoxicity at 10 µM was -1.94%.

With `O=c1ccc2c(n1Cc1cccnc1)CCN(C1CCOC1)CC2` (stereo not given), the cytotoxicity at 10 µM turned out to be 9.58%.

For `CS(=O)(=O)N1CCN(Cc2c(O)ccc3oc4c(c23)CCCC4)CC1`, the cytotoxicity at 10 µM was determined as 1.01%.

Regarding `Cc1cccc(CN2C[C@@H](C)[C@@]3(CCN(CC(=O)N(C)C)C3=O)C2)c1`, the cytotoxicity at 10 µM was -0.979%.

In the case of `c1cc(CN2CCO[C@H]3[C@H](OCC4CCOCC4)CC[C@@H]32)co1`, the cytotoxicity at 10 µM was -117%.

For the compound `CCN(CC)C(=O)CNS(=O)(=O)c1cc(Br)ccc1F`, the cytotoxicity at 10 µM is -45.9%.

Take `CC(C(=O)Nc1ccccc1F)S(C)(=O)=O` (stereo not given): the cytotoxicity at 10 µM is -5.27%.

In the case of `CN(C)C(=O)C1CN(Cc2c[nH]cn2)CCN(C2CCOCC2)C1` (stereo not given), the cytotoxicity at 10 µM was -5.97%.

Turning to `COc1ccc(CNC(=O)NC2CCN(CC3CCCC3)CC2)cn1`, the cytotoxicity at 10 µM is -8.01%.

`O=C(c1cccnn1)N1C[C@@H]2CC[C@H](Oc3cccc(F)c3)[C@@H]2C1`: the cytotoxicity at 10 µM is -13.6%.

Take `CC(Cn1ccnc1)NCc1cc(Br)c2c(c1)OCO2` (stereo not given): the cytotoxicity at 10 µM came out at 12.9%.

In the case of `O=C(Nc1cccc(N2CCN(CC3CC3)CC2)c1)C1CCCO1` (stereo not given), the cytotoxicity at 10 µM was -1.23%.

With `Cc1ccn(CCNc2ncnc3c2CCN(Cc2ncc[nH]2)CC3)n1`, the cytotoxicity at 10 µM is -1.47%.

Take `COC1(CNC(=O)NCCc2ccccc2)CCSC1` (stereo not given): the cytotoxicity at 10 µM is -12.6%.

In the case of `O=C(CC1=CCCCC1)Nc1ncn(CC(=O)N2CCCCCC2)n1`, the cytotoxicity at 10 µM was determined as 1.72%.

Regarding `CCc1ccc(C2COCCN2C(=O)Nc2cccc(C(C)=O)c2)o1` (stereo not given), the cytotoxicity at 10 µM was -7.13%.

Regarding `Cc1csc([C@@H]2C[C@H]3CN(c4ncc(F)cn4)C[C@H]3O2)n1`, the cytotoxicity at 10 µM turned out to be 6.88%.

On to `Cc1nc(CN2CC[C@H]3[C@@H]2CCC(=O)N3c2cnn(C)c2)cs1`, for which the cytotoxicity at 10 µM turned out to be 11.3%.

In the case of `O=S(=O)(Cc1ccccc1)NCC1CCCN(Cc2cccs2)C1` (stereo not given), the cytotoxicity at 10 µM is 3.3%.

For `CC(C)[C@@H]1CN(C(=O)CN(C)Cc2ccc(F)cc2)C[C@H]1C(=O)O`, the cytotoxicity at 10 µM was found to be 1.74%.

In the case of `CC(=O)N1CC[C@H]2N(C)CC[C@@]2(C(=O)Nc2cccnc2)CC1`, the cytotoxicity at 10 µM was -111%.

Regarding `COc1cccc(-c2n[nH]cc2CNCC2CCS(=O)(=O)C2)c1` (stereo not given), the cytotoxicity at 10 µM was -3.54%.

Regarding `COc1cccc(C(O)Cn2ncc3ncccc3c2=O)c1` (stereo not given), the cytotoxicity at 10 µM was -2.45%.

Consider `O=C(CC1[C@H]2CN(C(=O)CO)C[C@@H]12)Nc1cccnc1` (stereo not given in full), for which the cytotoxicity at 10 µM turned out to be 9.19%.
